In ChEMBL document CHEMBL1124003, “A pyrimidine-based "flexible" bisubstrate analogue inhibitor of human thymidylate synthase” (J Med Chem, 1988):

How the values were obtained:
[1] = biological target: T1, Thymidylate synthase (Homo sapiens, UniProt P04818); assay: Competitive inhibition of the human thymidylate synthase at 600 uM as Ki(slope) of 5,10-CH2-H4PteGlu; conditions: in the assay text read “28 uM dUMP” for “600 uM”
In short: (§1)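 TS purified ~1350-fold (specific activity 17.4 units/mg) from human acute myeloblastic leukemia cell pellet; tritium-release assay with [5-3H]dUMP, started by enzyme addition, 45 or 60 min incubation. Ki from varying dUMP, 5,10-CH2-H4PteGlu or 5,10-CH2-H4PteGlu5 at several fixed inhibitor levels; fixed cosubstrate 28 µM dUMP or 600 µM CH2-H4PteGlu (40 µM pentaglutamate); duplicate/triplicate, repeated.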
Target sequence in this assay (P04818 whole entry): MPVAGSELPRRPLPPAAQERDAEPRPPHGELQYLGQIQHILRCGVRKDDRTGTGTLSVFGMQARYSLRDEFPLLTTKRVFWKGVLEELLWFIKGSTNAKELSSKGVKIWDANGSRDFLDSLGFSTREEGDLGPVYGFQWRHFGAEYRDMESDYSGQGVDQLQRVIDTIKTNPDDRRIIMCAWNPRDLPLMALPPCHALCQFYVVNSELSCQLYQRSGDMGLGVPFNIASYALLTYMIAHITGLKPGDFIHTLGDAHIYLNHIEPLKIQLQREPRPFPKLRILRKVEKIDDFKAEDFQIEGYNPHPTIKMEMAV

[2] = biological target: T1, Thymidylate synthase; assay: Inhibition of human thymidylate synthase at 40 uM concentration of 5,10-CH2-H4PteGlu5; in short: as §1
Target sequence in this assay (P04818 whole entry): as above

[3] = biological target: T1, Thymidylate synthase; assay: Mixed inhibition of the human thymidylate synthase at 28 uM of 5,10-CH2-H4PteGlu5; in short: as §1
Target sequence in this assay (P04818 2-313 limits assumed): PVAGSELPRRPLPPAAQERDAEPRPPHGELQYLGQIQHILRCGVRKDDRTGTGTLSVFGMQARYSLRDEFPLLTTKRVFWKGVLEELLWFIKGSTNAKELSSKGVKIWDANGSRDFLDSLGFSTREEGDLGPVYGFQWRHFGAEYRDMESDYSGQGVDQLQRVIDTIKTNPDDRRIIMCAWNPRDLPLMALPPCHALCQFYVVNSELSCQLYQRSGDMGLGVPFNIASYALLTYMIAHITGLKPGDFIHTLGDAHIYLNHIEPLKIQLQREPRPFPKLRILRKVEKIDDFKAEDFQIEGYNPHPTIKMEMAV

[4] = biological target: T1, Thymidylate synthase; assay: Competitive inhibition of the human thymidylate synthase at 600 uM of 5,10-CH2-H4PteGlu
Target sequence in this assay (P04818 whole entry): as the sequence (P04818 whole entry) above

[5] = biological target: T1, Thymidylate synthase; assay: Inhibition of human thymidylate synthase at 600 uM concentration of 5,10-CH2-H4PteGlu; in short: as §1
Target sequence in this assay (P04818 whole entry): as above

[6] = biological target: T1, Thymidylate synthase; assay: Competitive inhibition of the human thymidylate synthase at 28 uM as Ki(slope) of 5,10-CH2-H4PteGlu; in short: as §1
Target sequence in this assay (P04818 whole entry): as above

Ki [1] [nM]	IC50 [2] [nM]	Kii [3] [µM]	Kis [3] [µM]	Ki [4] [nM]	IC50 [5] [nM]	Ki [6] [nM]	Compound
85	200	0.11	0.33	27	390		Nc1nc(O)c2c(n1)CCC(CNc1ccc(C(=O)NC(CCC(=O)O)C(=O)O)cc1)N2Cc1cn([C@H]2C[C@H](O)[C@@H](COP(=O)(O)O)O2)c(=O)[nH]c1=O (stereo partly drawn)
	350	0.2	1.19		1000	230	Cc1nc(N)nc(O)c1N(CCN(C)c1ccc(C(=O)NC(CCC(=O)O)C(=O)O)cc1)Cc1cn([C@H]2C[C@H](O)[C@@H](COP(=O)(O)O)O2)c(=O)[nH]c1=O (stereo partly drawn)
	1180				7300		Cc1nc(N)nc(O)c1N(CCNc1ccc(C(=O)NC(CCC(=O)O)C(=O)O)cc1)Cc1cn([C@H]2C[C@H](O)[C@@H](COP(=O)(O)O)O2)c(=O)[nH]c1=O (stereo partly drawn)
